ChEMBL document CHEMBL2046351, “Discovery of cyclic sulfone hydroxyethylamines as potent and selective β-site APP-cleaving enzyme 1 (BACE1) inhibitors: structure-based design and in vivo reduction of amyloid β-peptides” (J Med Chem, 2012)

Assays:
[1] = AUC (0 to infinity) in C57BL/6 mouse at 6 umol/kg, po dosed in HS15/propylenglycol/citrate buffer, pH 4.75, 50 mM (10/5/85, v/v/v) by LC/MS/MS analysis; assay type: ADME, organism-based; parameters: dose 6 umol/kg, time infinity, route oral; conditions: plasma
How it was run: (§1)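 Male C57BL/6 mice were dosed by oral gavage at 10 mL/kg. Blood was sampled at 0.25, 0.5, 1, 2, 4 and 6 h postdose, extracted by acetonitrile precipitation and quantified by LC-MS/MS (typical LLOQ 0.4 ng/mL). AUCinf was obtained by noncompartmental analysis of concentration–time profiles, weighting 1/Y, with at least three terminal log-linear points.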

Cytochrome P450 3A4 = Cytochrome P450 3A4 (Homo sapiens, UniProt P08684); assay: Inhibition of CYP3A4; assay type: ADME
Brain [2] = assay: Drug uptake in C57BL/6 mouse brain at 60 umol/kg, po dosed in carboxymethyl cellulose 0.5% w/v in water/Tween 80 (99.5/0.5, v/v) measured 4 hrs post dosing by LC/MS/MS analysis; assay type: ADME, organism-based; conditions: in vivo
How it was run: (§2)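 Male C57BL/6 mice dosed by oral gavage, 10 mL/kg. Blood sampled 0.25, 0.5, 1, 2, 4, 6 h; brain at 1 and/or 4 h; n = 3 per time. Blood acetonitrile-precipitated, brain water-homogenized then precipitated; LC-MS/MS with weighted linear calibration.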

[3] = Ratio of drug uptake in brain to blood in C57BL/6 mouse at 2 umol/kg, iv dosed in N-methyl pyrrolidone/blank plasma (10:90 v/v) measured 1 hr post dosing by LC/MS/MS analysis; assay type: ADME, organism-based
How it was run: (§3)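 Male C57BL/6 mice, saphenous vein injection under light anesthesia, 5 mL/kg. Blood at 5, 30 min and 1, 2, 4, 6, 8 h; brain at 5 min, 1, 4, 8 h; n = 3/time. LC-MS/MS after acetonitrile precipitation (brain water-homogenized). Noncompartmental analysis, 1/Y weighting, terminal slope from ≥3 points.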

[4] = AUC (0 to infinity) in C57BL/6 mouse at 6 umol/kg, po dosed in carboxymethyl cellulose 0.5% w/v in water/Tween 80 (99.5/0.5, v/v) by LC/MS/MS analysis; assay type: ADME, organism-based; parameters: dose 6 umol/kg, time infinity, route oral; conditions: in vivo; how it was run: as §1
[5] = Oral bioavailability in C57BL/6 mouse at 6 umol/kg dosed in carboxymethyl cellulose 0.5% w/v in water/Tween 80 (99.5/0.5, v/v) by LC/MS/MS analysis; assay type: ADME, organism-based; conditions: in vivo
How it was run: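 Oral gavage (10 mL/kg) to male C57BL/6 mice with iv reference segment (2 μmol/kg, NMP/blank plasma 10:90). Noncompartmental analysis of LC-MS/MS blood profiles, 1/Y weighting; %F = dose-normalized oral AUC / dose-normalized iv AUC × 100, assuming linear pharmacokinetics between doses.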

[6] = Ratio of drug uptake in brain to blood in C57BL/6 mouse at 60 umol/kg, po dosed in carboxymethyl cellulose 0.5% w/v in water/Tween 80 (99.5/0.5, v/v) measured 4 hrs post dosing by LC/MS/MS analysis; assay type: ADME, organism-based; how it was run: as §2
[7] = Drug uptake in C57BL/6 mouse blood at 6 umol/kg, po dosed in carboxymethyl cellulose 0.5% w/v in water/Tween 80 (99.5/0.5, v/v) measured 4 hrs post dosing by LC/MS/MS analysis; assay type: ADME, organism-based; conditions: read-out: Drug uptake; how it was run: as §2
[8] = Ratio of drug uptake in brain to blood in C57BL/6 mouse at 6 umol/kg, po dosed in carboxymethyl cellulose 0.5% w/v in water/Tween 80 (99.5/0.5, v/v) measured 1 hr post dosing by LC/MS/MS analysis; assay type: ADME, organism-based; how it was run: as §2
Brain [9] = assay: Drug uptake in C57BL/6 mouse brain at 2 umol/kg, iv dosed in N-methyl pyrrolidone/blank plasma (10:90 v/v) measured 4 hrs post dosing by LC/MS/MS analysis; assay type: ADME, organism-based; conditions: in vivo; how it was run: as §3

Cytochrome P450 3A4, sequence (P08684 whole entry): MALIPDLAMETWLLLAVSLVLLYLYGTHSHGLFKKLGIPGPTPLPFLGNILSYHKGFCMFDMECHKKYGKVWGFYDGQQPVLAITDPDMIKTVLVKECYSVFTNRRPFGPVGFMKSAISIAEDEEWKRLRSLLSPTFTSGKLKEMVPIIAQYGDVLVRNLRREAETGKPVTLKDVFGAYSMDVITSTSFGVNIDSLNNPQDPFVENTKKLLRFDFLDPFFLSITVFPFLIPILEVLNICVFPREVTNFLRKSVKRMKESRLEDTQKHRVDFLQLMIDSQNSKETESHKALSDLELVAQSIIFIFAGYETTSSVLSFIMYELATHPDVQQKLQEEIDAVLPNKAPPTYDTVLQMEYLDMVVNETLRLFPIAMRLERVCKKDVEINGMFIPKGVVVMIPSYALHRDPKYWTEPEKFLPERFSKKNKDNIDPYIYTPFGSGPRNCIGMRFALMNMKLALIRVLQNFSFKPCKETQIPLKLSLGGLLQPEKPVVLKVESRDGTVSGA

| AUC(0-inf) [1] [µM·h] | IC50 (Cytochrome P450 3A4) [nM] | Drug uptake (Brain [2]) [nmol/g] | Kp at 1 h [3] | AUC(0-inf) [4] [µM·h] | bioavailability [5] [%] | Kp at 4 h [6] | concentration at 4 h [7] [nM] | Kp at 1 h [8] | Drug uptake (Brain [9]) [nmol/g] | SMILES |
| --- | --- | --- | --- | --- | --- | --- | --- | --- | --- | --- |
| 0.398 | 300 | – | – | – | – | – | – | – | – | CC(C)(C)c1cccc(CN[C@H]2CS(=O)(=O)C[C@@H](Cc3cc(F)c(N)c(OC(C(F)(F)F)C(F)(F)F)c3)[C@@H]2O)c1 |
| – | – | 0.55 | 1.8 | 0.466 | 52 | 0.3 | 10 | 2.7 | 0.01 | CC(C)(C)c1cccc(CN[C@H]2CS(=O)(=O)C[C@@H](Cc3cc(F)c(N)c(OCC(F)(F)F)c3)[C@@H]2O)c1 |
